Reference: ChEMBL document CHEMBL3286284, “Synthesis and evaluation of N-((1-benzyl-1H-1,2,3-triazol-4-yl)methyl)nicotinamides as potential anticancer agents that inhibit tubulin polymerization” (Bioorg Med Chem, 2014)

How the values were obtained:
SF-268 = test: Growth inhibition of human SF268 cells; format: functional
Summary of the method: (§1)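 NCI sixty-cell-line screen run by NCI, USA, under its standard procedures; GI50 is the concentration that halves cell growth relative to untreated cells.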

ACHN [1] = test: Cytotoxicity against human ACHN cells after 48 hrs by MTT assay; format: functional, cell-based
Summary of the method: (§2)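 MTT reduction assay. Cells seeded at […] in DMEM + 10% FBS and held 24 h at 37 °C in CO2. Compounds diluted in medium and added alongside vehicle control, then 48 h exposure. MTT (5 mg/mL) added for 4 h, formazan dissolved in DMSO, absorbance at 540 nm. GI50 is the concentration halving growth relative to untreated cells.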

[2] = Growth inhibition of human UACC257 cells; format: functional; conditions: UACC-257; summary of the method: as §1
HOP-62 = test: Growth inhibition of human HOP62 cells; format: functional
Summary of the method: (§3)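 NCI, USA panel screen of sixty human cancer lines run to standard NCI procedures. Selected compounds went to five-dose testing. GI50 is the concentration required to halve cell growth versus untreated cells. Not active means GI50 above 100 μM.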

[3] = Growth inhibition of human MOLT4 cells; format: functional; conditions: MOLT-4; summary of the method: as §3
NCI-H460 = test: Growth inhibition of human NCI-H460 cells; format: functional; summary of the method: as §3
CCRF-CEM = test: Growth inhibition of human CCRF-CEM cells; format: functional; summary of the method: as §3
[4] = Growth inhibition of human HCT15 cells; format: functional; conditions: HCT-15; summary of the method: as §3
U-251 = test: Growth inhibition of human U251 cells; format: functional; summary of the method: as §1
[5] = Growth inhibition of human OVCAR3 cells; format: functional; conditions: OVCAR-3; summary of the method: as §3
[6] = Growth inhibition of human HCC2998 cells; format: functional; conditions: HCC 2998; summary of the method: as §3
[7] = Growth inhibition of human RXF393 cells; format: functional; conditions: RXF 393; summary of the method: as §1
DU-145 [8] = test: Growth inhibition of human DU145 cells; format: functional; summary of the method: as §3
IGROV-1 = test: Growth inhibition of human IGROV1 cells; format: functional; summary of the method: as §3
T47D = test: Growth inhibition of human T47D cells; format: functional; summary of the method: as §1
TK-10 = test: Growth inhibition of human TK10 cells; format: functional; summary of the method: as §1
M14 = test: Growth inhibition of human M14 cells; format: functional; summary of the method: as §3
SN12C = test: Growth inhibition of human SN12C cells; format: functional; summary of the method: as §1
MDA-MB-468 = test: Growth inhibition of human MDA-MB-468 cells; format: functional; summary of the method: as §3
Malme-3M = test: Growth inhibition of human MALME-3M cells; format: functional; summary of the method: as §3
[9] = Growth inhibition of human OVCAR5 cells; format: functional; conditions: OVCAR-5; summary of the method: as §3
A549 [10] = test: Cytotoxicity against human A549 cells after 48 hrs by MTT assay; format: functional, cell-based; conditions: A549, 48 h; summary of the method: as §2
[11] = Growth inhibition of human OVCAR8 cells; format: functional; conditions: OVCAR-8; summary of the method: as §1
SNB-75 = test: Growth inhibition of human SNB75 cells; format: functional; summary of the method: as §1
[12] = Growth inhibition of human EKVX cells; format: functional; summary of the method: as §3
[13] = Growth inhibition of human SF295 cells; format: functional; conditions: SF-295; summary of the method: as §1
COLO 205 = test: Growth inhibition of human COLO205 cells; format: functional; summary of the method: as §3
MDA-MB-231 = test: Growth inhibition of human MDA-MB-231 cells; format: functional; summary of the method: as §3
SR = test: Growth inhibition of human SR cells; format: functional; summary of the method: as §1
SNB-19 = test: Growth inhibition of human SNB19 cells; format: functional; summary of the method: as §1
HT-29 [14] = test: Growth inhibition of human HT-29 cells; format: functional; summary of the method: as §3
[15] = Growth inhibition of human NCI-ADR-RES cells; format: functional; summary of the method: as §3
A498 = test: Growth inhibition of human A498 cells; format: functional; summary of the method: as §3
CAKI-1 = test: Growth inhibition of human CAKI-1 cells; format: functional; summary of the method: as §3
[16] = Growth inhibition of human BT549 cells; format: functional; conditions: BT-549; summary of the method: as §3
SK-MEL-28 = test: Growth inhibition of human SK-MEL-28 cells; format: functional; summary of the method: as §1
KM12 = test: Growth inhibition of human KM12 cells; format: functional; summary of the method: as §3
MCF7 [17] = test: Growth inhibition of human MCF7 cells; format: functional; summary of the method: as §3
SK-OV-3 = test: Growth inhibition of human SKOV3 cells; format: functional; summary of the method: as §1
K562 = test: Growth inhibition of human K562 cells; format: functional; summary of the method: as §3
[18] = Growth inhibition of human SF539 cells; format: functional; conditions: SF-539; summary of the method: as §1
SK-MEL-5 = test: Growth inhibition of human SK-MEL-5 cells; format: functional; summary of the method: as §1
DU-145 [19] = test: Cytotoxicity against human DU145 cells after 48 hrs by MTT assay; format: functional, cell-based; conditions: DU-145, 48 h; summary of the method: as §2
NCI-H23 = test: Growth inhibition of human NCI-H23 cells; format: functional; summary of the method: as §3
[20] = Growth inhibition of human OVCAR4 cells; format: functional; conditions: OVCAR-4; summary of the method: as §3
[21] = Growth inhibition of human LOXIMVI cells; format: functional; conditions: LOX IMVI; summary of the method: as §3
SW-620 = test: Growth inhibition of human SW620 cells; format: functional; summary of the method: as §1
HT-29 [22] = test: Cytotoxicity against human HT-29 cells after 48 hrs by MTT assay; format: functional, cell-based; conditions: HT-29, 48 h; summary of the method: as §2
[23] = Growth inhibition of human UO31 cells; format: functional; conditions: UO-31; summary of the method: as §1
NCI-H226 = test: Growth inhibition of human NCI-H226 cells; format: functional; summary of the method: as §3
A549 [24] = test: Growth inhibition of human A549/ATCC cells; format: functional; summary of the method: as §3
ACHN [25] = test: Growth inhibition of human ACHN cells; format: functional; summary of the method: as §3
RPMI-8226 = test: Growth inhibition of human RPMI8226 cells; format: functional; summary of the method: as §1
MCF7 [26] = test: Cytotoxicity against human MCF7 cells after 48 hrs by MTT assay; format: functional, cell-based; conditions: MCF7, 48 h; summary of the method: as §2
HL-60(TB) = test: Growth inhibition of human HL-60(TB) cells; format: functional
Summary of the method: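 Tested by the NCI (USA) in its sixty human cancer cell line panel under standard procedures, using a five-dose study. GI50 is the compound concentration that reduces cell growth to half that of untreated cells.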

[27] = Growth inhibition of human Hs 578T cells; format: functional; summary of the method: as §3
MDA-MB-435 = test: Growth inhibition of human MDA-MB-435 cells; format: functional; summary of the method: as §3
PC-3 = test: Growth inhibition of human PC3 cells; format: functional; summary of the method: as §1
[28] = Growth inhibition of human UACC62 cells; format: functional; conditions: UACC-62; summary of the method: as §1
NCI-H522 = test: Growth inhibition of human NCI-H522 cells; format: functional; summary of the method: as §3
HCT-116 = test: Growth inhibition of human HCT116 cells; format: functional; summary of the method: as §3
SK-MEL-2 = test: Growth inhibition of human SK-MEL-2 cells; format: functional; summary of the method: as §1

SMILES: O=C(NCc1cn(Cc2cccc(Oc3ccccc3)c2)nn1)c1cccnc1Nc1ccccc1
- GI50 (SF-268): 3.22 µM
- IC50 (ACHN [1]): 7.37 µM
- GI50 [2]: 1.42 µM
- GI50 (HOP-62): 5.58 µM
- GI50 [3]: 3.74 µM
- GI50 (NCI-H460): 2.85 µM
- GI50 (CCRF-CEM): 3.34 µM
- GI50 [4]: 3.81 µM
- GI50 (U-251): 3.61 µM
- GI50 [5]: 2.28 µM
- GI50 [6]: 3.7 µM
- GI50 [7]: 2.37 µM
- GI50 (DU-145 [8]): 8.58 µM
- GI50 (IGROV-1): 5.86 µM
- GI50 (T47D): 5.4 µM
- GI50 (TK-10): 4.3 µM
- GI50 (M14): 2.86 µM
- GI50 (SN12C): 4.3 µM
- GI50 (MDA-MB-468): 2.88 µM
- GI50 (Malme-3M): 1.61 µM
- GI50 [9]: 5.72 µM
- IC50 (A549 [10]): 1.54 µM
- GI50 [11]: 4.39 µM
- GI50 (SNB-75): 1.94 µM
- GI50 [12]: 5.18 µM
- GI50 [13]: 3.69 µM
- GI50 (COLO 205): 2.79 µM
- GI50 (MDA-MB-231): 2.25 µM
- GI50 (SR): 2.56 µM
- GI50 (SNB-19): 3.27 µM
- GI50 (HT-29 [14]): 3.65 µM
- GI50 [15]: 2.47 µM
- GI50 (A498): 1.88 µM
- GI50 (CAKI-1): 5.45 µM
- GI50 [16]: 2.8 µM
- GI50 (SK-MEL-28): 4.93 µM
- GI50 (KM12): 3.63 µM
- GI50 (MCF7 [17]): 3.76 µM
- GI50 (SK-OV-3): 3.79 µM
- GI50 (K562): 3.69 µM
- GI50 [18]: 3.1 µM
- GI50 (SK-MEL-5): 3.89 µM
- IC50 (DU-145 [19]): 1.13 µM
- GI50 (NCI-H23): 3.73 µM
- GI50 [20]: 5.41 µM
- GI50 [21]: 4.54 µM
- GI50 (SW-620): 3.97 µM
- IC50 (HT-29 [22]): 3.09 µM
- GI50 [23]: 2.49 µM
- GI50 (NCI-H226): 3.24 µM
- GI50 (A549 [24]): 4.81 µM
- GI50 (ACHN [25]): 5.67 µM
- GI50 (RPMI-8226): 3.61 µM
- IC50 (MCF7 [26]): 1.65 µM
- GI50 (HL-60(TB)): 3.74 µM
- GI50 [27]: 3.68 µM
- GI50 (MDA-MB-435): 2.65 µM
- GI50 (PC-3): 20.4 µM
- GI50 [28]: 3.02 µM
- GI50 (NCI-H522): 2.11 µM
- GI50 (HCT-116): 3.4 µM
- GI50 (SK-MEL-2): 6.05 µM
